According to ChEMBL document CHEMBL1146840, “Syntheses and radical scavenging activities of resveratrol derivatives” (Bioorg Med Chem Lett, 2004):

Assays:
[1] = Free radical scavenging activity of DPPH relative to resveratrol was determined
Procedure, shortened: (§1)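 Ethanolic DPPH (1.01×10^-4 M) plus sample (1:9 by volume), 30 min at room temperature, absorbance at 518 nm, decrease versus control. Triplicate, repeated at least three times. The relative value is the IC50 of resveratrol divided by the IC50 of the test compound.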

[2] = Free radical scavenging activity of DPPH was determined
Procedure, shortened: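 DPPH bleaching assay: sample solution mixed 1:9 with ethanolic DPPH (1.01×10^-4 M), kept 30 min at room temperature, then A518 read and remaining DPPH calculated. Triplicate, repeated at least three times.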

[3] = Free radical scavenging activity of DPPH expressed as percent polyphenol
[4] = Free radical scavenging activity of DPPH was determined; value taken from reference 11
[5] = Free radical scavenging activity of DPPH w.r.t. resveratrol was determined; procedure, shortened: as §1
[6] = Half life of the radiolabeled compound was determined; format: ADME

SMILES | Relative IC50 [1] | IC50 [2] [µM] | Activity [3] [%] | IC50 [4] [µM] | Relative IC50 [5] | T1/2 [6] [h]
Oc1ccc(/C=C/c2cc(O)cc(O)c2Br)cc1 | 3.43 | 35.9 | 85.8 | – | – | –
OC[C@H]1O[C@@H](Oc2cc(O)cc(/C=C/c3ccc(O)cc3)c2)[C@H](O)[C@@H](O)[C@@H]1O [PICEID] | 0.37 | – | – | 200 | – | –
[18FH] [F-18] | – | – | – | – | – | 1.83
Oc1cc(O)c2c(c1)O[C@H](c1ccc(O)c(O)c1)[C@H](O)C2 [(-)-EPICATECHIN] | 4.71 | – | – | 15.7 | – | –
Oc1cc(O)c2c(c1)O[C@H](c1ccc(O)c(O)c1)[C@@H](O)C2 [CIANIDANOL] | 3.66 | – | – | 20.2 | – | –
Oc1ccc(/C=C/c2cc(O)c(I)c(O)c2)cc1 | 1.75 | 70.6 | 72 | – | – | –

The next lines start with results.

Relative IC50 [1] | IC50 [2] [µM] | Activity [3] [%] | IC50 [4] [µM] | Relative IC50 [5] | SMILES | T1/2 [6] [h]
2.42 | – | – | 30.6 | – | OC[C@H]1O[C@@H](Oc2cc(O)cc(/C=C/c3ccc(O)c(O)c3)c2)[C@H](O)[C@@H](O)[C@@H]1O | –
1.77 | 69.5 | 50.4 | – | – | COc1cc(/C=C/c2ccc(O)c(CCF)c2)cc(OC)c1 | –
– | 123 | 100 | 74 | 1 | Oc1ccc(/C=C/c2cc(O)cc(O)c2)cc1 [RESVERATROL] | –
– | – | 26.6 | – | – | COc1ccc(/C=C/c2cc(OC)cc(OC)c2Br)cc1 | –
2.55 | – | – | 29 | – | Oc1cc(O)cc(/C=C/c2ccc(O)c(O)c2)c1 [PICEATANNOL] | –
2.6 | 47.4 | 95.6 | – | – | Oc1cc(O)cc(/C=C/c2ccc(O)c(CCF)c2)c1 | –
2.41 | 51.2 | 98 | – | – | Oc1cc(O)cc(/C=C/c2ccc(O)c(Br)c2)c1 | –
1.68 | 73.4 | 88 | – | – | Oc1cc(O)cc(/C=C/c2ccc(O)c(I)c2)c1 | –
